Reference: ChEMBL document CHEMBL6071188, “Synthesis and In Vivo Profiling of Desymmetrized Antimalarial Trioxolanes with Diverse Carbamate Side Chains” (ACS Med Chem Lett, 2024)
In brackets after ≈: the same amount, converted by molar mass. Activity calls are given as the source filed them. The rule behind the calls is not given here.

What was measured:
[1] = Metabolic stability in human liver microsomes assessed as intrinsic clearance; format: ADME, Microsome; conditions: for microsomal CLint: liver microsomes, read-out: CLH
[2] = Solubility of the compound in PBS buffer at pH 7.4; format: physicochemical
[3] = test system: Plasmodium berghei; test: Antiplasmodial activity against Plasmodium berghei infected in female Swiss Webster mouse model assessed as survival at 10 mg/kg, po administered once daily for 2 days and measured upto 30 days; format: functional; conditions: time 30 day
Summary of the method: (§1)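 Female Swiss Webster mice (~20 g) infected ip with 10^6 P. berghei-infected erythrocytes from a donor mouse. Dosing by oral gavage once daily for 1–2 days starting 1 h post-inoculation, in 10% DMSO/50% PEG400/40% of 20% HP-β-CD in water. Five mice per arm. Daily Giemsa smears from day 7, counting infected cells per 1000 erythrocytes. Body weight tracked. Euthanasia at >50% parasitemia or >15% weight loss. Followed to day 30; cure means no parasitemia at day 30. Survival reported as the day of the longest-surviving mouse.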

[4] = Toxicity in female Swiss Webster mouse infected with Plasmodium berghei assessed as drug tolerance at 10 mg/kg, po administered once daily for 2 days and measured upto 30 days; format: organism-based; conditions: in vivo, 720 h, time 30 day; summary of the method: as §1
[5] = test system: Plasmodium berghei; test: Antiplasmodial activity against Plasmodium berghei infected in female Swiss Webster mouse model assessed as reduction in parasitemia at 20 mg/kg, po administered once daily for 2 days and measured upto 30 days by giemsa staining based microscopic analysis; format: functional, organism-based; conditions: time 30.0 day; summary of the method: as §1
[6] = Clearance in male CD1 mouse at 3 mg/kg, iv measured upto 24 hrs; format: ADME, organism-based; conditions: in vivo
Summary of the method: (§2)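 Male CD1 mice, n = 3 per group, dosed IV at 3 mg/kg or PO at 10 mg/kg in 10% DMSO/50% PEG400/40% of 20% HP-β-CD in water. Samples below the limit of quantitation excluded from parameters and mean concentrations.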

[7] = Volume of distribution at steady state in male CD1 mouse at 3 mg/kg, iv measured upto 24 hrs; format: ADME, organism-based; conditions: in vivo; summary of the method: as §2
[8] = Half life in male CD1 mouse at 10 mg/kg, po measured upto 24 hrs; format: ADME, organism-based; conditions: in vivo
[9] = AUClast in male CD1 mouse at 10 mg/kg, po measured upto 24 hrs; format: ADME, organism-based; conditions: in vivo; summary of the method: as §2
[10] = Oral bioavailability in male CD1 mouse at 10 mg/kg measured upto 24 hrs; format: ADME, organism-based; conditions: in vivo; summary of the method: as §2
[11] = test system: Plasmodium falciparum; test: Antiplasmodial activity against Plasmodium falciparum W2 infected in human erythrocytes assessed as inhibition of parasitic growth incubated for 72 hrs by YOYO-1 staining based FACScalibur flow cytometry analysis; format: functional, organism-based; conditions: W2, Erythrocyte
Summary of the method: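 P. falciparum W2 grown at 2% hematocrit in RPMI 1640 with 0.5% AlbuMAX II, 0.1 mM hypoxanthine and 25 mM HEPES pH 7.4, at 37 °C under 5% O2/5% CO2/90% N2. Twelve concentrations (3-fold steps, 10 μM to 0.06 nM) or DMSO, 72 h. Cells fixed in 2% formaldehyde, permeabilized, stained with 25 nM YOYO-1 (≥24 h, 4 °C). Parasitemia by flow cytometry on 5 × 10^4 cells. IC50 from 3 replicates.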

[12] = Solubility of the compound in PBS buffer at pH 7.4 at 2 mg/ml incubated for 5 to 6 hrs by LC-MS analysis; format: physicochemical; conditions: time 5-6 hrs
[13] = Oral bioavailability in rat at 17.4 mg/kg by LC-MS analysis; format: ADME, organism-based; conditions: in vivo
[14] = test system: Plasmodium berghei; test: Antiplasmodial activity Plasmodium berghei ANKA infected in female NMRI mouse model assessed as cure rate at 10 mg/kg, po administered as three consecutive dose daily for 24 to 72 hrs post infection by giemsa staining based microscopy analysis relative to control; format: functional; conditions: time 24-72 hrs
[15] = test system: Plasmodium berghei; test: Antiplasmodial activity against Plasmodium berghei infected in female Swiss Webster mouse model assessed as cure rate at 40 mg/kg, po measured upto 30 days relative to control; format: functional; conditions: time <= 30 day
[16] = Toxicity in female Swiss Webster mouse infected with Plasmodium berghei assessed as drug tolerance at 20 mg/kg, […]; format: organism-based; conditions: in vivo, po
[17] = test system: Plasmodium berghei; test: Antiplasmodial activity against Plasmodium berghei infected in female Swiss Webster mouse model assessed as survival at 20 mg/kg, po administered once daily for 1 day
[18] = test system: Plasmodium berghei; test: Antiplasmodial activity against Plasmodium berghei infected in female Swiss Webster mouse model assessed as survival at 20 mg/kg, po […]; format: functional; summary of the method: as §1
[19] = test system: Plasmodium berghei; test: Antiplasmodial activity against Plasmodium berghei infected in female Swiss Webster mouse model assessed as reduction in parasitemia at 20 mg/kg, po administered as a single dose and monitored for 30 days by giemsa staining based microscopic analysis; conditions: time 30.0 day
[20] = test system: Plasmodium berghei; test: Antiplasmodial activity against Plasmodium berghei infected in female Swiss Webster mouse model assessed as survival at 50 mg/kg, […]; format: functional; conditions: route po; summary of the method: as §1
[21] = test system: Plasmodium berghei; test: Antiplasmodial activity against Plasmodium berghei infected in female Swiss Webster mouse model assessed as survival at 4 mg/kg, po administered once daily for 2 days and measured upto 30 days; format: functional; conditions: time 30 day; summary of the method: as §1
[22] = Toxicity in female Swiss Webster mouse infected with Plasmodium berghei assessed as drug tolerance at 50 mg/kg, […]; format: organism-based; conditions: in vivo, po; summary of the method: as §1
[23] = Toxicity in female Swiss Webster mouse infected with Plasmodium berghei assessed as drug tolerance at 4 mg/kg, po administered once daily for 2 days and measured upto 30 days; format: organism-based; conditions: in vivo, 720 h, time 30 day; summary of the method: as §1

| Compound | solubility kinetic [2] | Survival [3] | Activity [4] | CL [6] | Vdss [7] | t1/2 [8] | AUClast [9] | F [10] | microsomal CLint [1] | Activity [16] | Survival [17] | also measured |
| --- | --- | --- | --- | --- | --- | --- | --- | --- | --- | --- | --- | --- |
| NCCNC(=O)O[C@H]1CCC[C@@]2(C1)OOC1(O2)C2CC3CC(C2)CC1C3 (stereo partly drawn) | 144 µM (≈ 52.8 µg/mL) | 30 days | Non-Toxic | 66 mL/min/kg | 2.33 L/kg | 1.66 h | 1038 ng·h/mL | 43.1% | – | – | – | microsomal intrinsic clearance ([1]; microsomes): 23.1 µL/min/mg; Activity [5]: Active |
| NC1(CNC(=O)O[C@@H]2CCC[C@]3(C2)OOC2(O3)C3CC4CC(C3)CC2C4)CC1 (stereo partly drawn) | – | – | – | – | – | – | – | – | 41.7 µL/min/mg | – | – | EC50 [11]: 1.5 nM |
| CC(C)(N)CNC(=O)C[C@H]1CC[C@]2(CC1)OO[C@]1(O2)C2CC3CC(C2)CC1C3 | – | 14 days | Non-Toxic | – | – | – | – | – | < 7 µL/min/mg | – | – | solubility [12]: 504 µM (≈ 198 µg/mL); bioavailability [13]: 35%; Activity [14]: 67%; Activity [15]: 100% |
| CC(C)(N)CNC(=O)O[C@H]1CCC[C@@]2(C1)OOC1(O2)C2CC3CC(C2)CC1C3 (stereo partly drawn) | 174 µM (≈ 68.6 µg/mL) | 30 days | Non-Toxic | 77 mL/min/kg | 2.5 L/kg | 1.44 h | 818 ng·h/mL | 38.9% | < 11.5 µL/min/mg | Non-Toxic | 20 days | Activity [5]: Active |
| (S,S)-dispiro[adamantane-2,3'-[1,2,4]trioxolane-5',1''-cyclohexan]-3''-yl-piperidine-1-carboxylate | – | – | – | – | – | – | – | – | – | – | – | Survival [18]: 7 days |
| CC(C)(N)CNC(=O)O[C@@H]1CCC[C@]2(C1)OOC1(O2)C2CC3CC(C2)CC1C3 (stereo partly drawn) | – | – | – | 108 mL/min/kg | 2.79 L/kg | 2.09 h | 555 ng·h/mL | 39.3% | 12.8 µL/min/mg | Non-Toxic | 12 days | – |
| c1cc([C@H]2CC[C@]3(CC2)OO[C@]2(O3)C3CC4CC(C3)CC2C4)ccc1OCCN1CCOCC1 | – | – | – | – | – | – | – | – | – | – | 30 days | solubility [12]: 0.181 µM (≈ 0.085 µg/mL); Activity [19]: Active |
| NC1CCN(C(=O)O[C@@H]2CCC[C@]3(C2)OOC2(O3)C3CC4CC(C3)CC2C4)CC1 (stereo partly drawn) | 145 µM (≈ 58.9 µg/mL) | 12 days | Non-Toxic | – | – | – | – | – | – | Non-Toxic | 11 days | Survival [20]: 12 days; Survival [21]: 11 days; Activity [22]: Non-Toxic; Activity [23]: Non-Toxic; Activity [15]: 20% |
